# Hits are enriched below; roughly 2.8% of the tested compounds scored in any of these assays.
# JMJD2C inh: blocks human GASC-1 demethylase activity. actives 0.069% (n = 330,000). inhibition, % at 2.35 µM. Q9H3R0. GST-JMJD2C(1-420) H3K9me3 demethylation, DELFIA europium. AID 2099;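 active means more than half of a compound's replicate wells show inhibition beyond 50%, single wells judged on their own value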;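 further: signal counts dimethyl H3K9 product captured on neutravidin plate; 0% = median of DMSO wells and 100% = 0.3 times that DMSO median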
# Rtt109 Vps75: C. albicans Rtt109 histone acetyltransferase inhibition. actives 0.16% (n = 330,000). Q5AAJ8. AID 540336. inhibition, % at 34.9 µM. purified Rtt109/Vps75, ThioGlo CoA-SH fluorescence, 4 h;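 active means inhibition of at least 50% in every replicate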
# Target sequence (Q5AAJ8 whole entry, looked up): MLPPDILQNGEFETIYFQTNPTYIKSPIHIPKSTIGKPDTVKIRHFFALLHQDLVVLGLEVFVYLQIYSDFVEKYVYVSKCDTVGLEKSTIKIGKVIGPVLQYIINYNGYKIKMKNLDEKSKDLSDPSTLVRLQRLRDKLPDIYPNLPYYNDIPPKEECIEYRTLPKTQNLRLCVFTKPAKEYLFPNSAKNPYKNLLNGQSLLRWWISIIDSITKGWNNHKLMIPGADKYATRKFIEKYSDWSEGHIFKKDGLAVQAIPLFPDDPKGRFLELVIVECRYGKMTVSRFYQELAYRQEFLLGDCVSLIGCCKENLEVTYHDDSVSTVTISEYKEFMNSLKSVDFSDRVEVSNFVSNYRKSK
# T cell HTS: T cell immune modulators affecting CD8 T cell-vesicle binding; 2C CD8+ T cell-vesicle binding, flow cytometry; active compounds read low; response (vesicle binding), % at 7 µM; actives 0.068% (n = 330,000);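 active means response, share of CD8 T cells binding vesicles, and their 90th percentile fluorescence all below set limits, cut at about 80% in these data, passing the limit was not always enough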;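 further: values below 100% mean blocked vesicle binding to the CD8+ T cells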
#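 Assay system: 2C TCR transgenic mouse naive CD8+ T cells, MACS-purified | Read-out: CD8+ gate FL2 mean fluorescence as % of same-row positive control | Signal: High-throughput flow cytometry with anti-B7-1 and anti-CD8 staining | Timing: Binding step 1.5 h, 37 °C, antibody labelling 20 min, ice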
# NR3A LBD binder: NR3A (human) ligand-binding domain modulation; NR3A LBD differential scanning fluorimetry, Tm shift; 0% = protein alone, 100% = glycine-bound protein; Tm shift relative to glycine control, % at 25 µM; actives 2.5% (n = 340,000); AID 1259313;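 active means melting temperature shift of at least 10% of the positive control shift, at one fixed dose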
# An asterisk follows results filed as active; i = inactive; . = not tested or not shown.
SMILES,JMJD2C inh,Rtt109 Vps75,T cell HTS,NR3A LBD binder
O=C(O)CCN1C(=O)/C(=C/c2cn(-c3ccccc3)nc2-c2cccs2)SC1=S,.,.,.,29*
O=C(O)CCC1c2cc3c4cc2OC2Oc5cc6c(cc51)C(CCC(=O)O)c1cc5c7cc1OC(O6)c1cc6cc(c1)Oc1cc(cc(C(=O)O)c1)Oc1cc8cc(c1)C(Oc1cc(c(cc1C5CCC(=O)O)C3CCC(=O)O)OC(O4)c1cc(cc(c1)Oc1cc(cc(C(=O)O)c1)O8)Oc1cc(cc(C(=O)O)c1)Oc1cc(cc2c1)Oc1cc(cc(C(=O)O)c1)O6)O7 (stereo not given),101*,.,711,.
Cc1ccc(NC(=O)C2CC(=O)N(C(C)C)C2)cc1Cl (stereo not given),-1,0,314,0
CCN(c1ccccc1)S(=O)(=O)c1cccc(C(=O)NCC2(N(C)C)CCCCC2)c1,-6,10,i,25*
Cc1ccc(S(=O)(=O)N(C)C)cc1NC(=O)CSc1nnc(C2CC2)n1C1CC1,4,0,413,0
COc1ccccc1C(=O)Nc1ccccc1SC(=O)c1ccccc1OC,-8,0,139,-1
CCOc1ccc(NC(=O)COC(=O)Cc2ccsc2)cc1,-1,14,166,34*
Cc1cccc(C2(c3cccc(C)c3)CC2C(=O)Nc2ccc([N+](=O)[O-])cc2O)c1 (stereo not given),0,9,115,15*
COc1ccc(N2N=NN(C(C)C)C2=C(Cl)c2nnnn2-c2ccc(OC)cc2)cc1,.,-2,.,2
CCc1noc(C)c1C(=O)Nc1ccc(Cl)c(S(=O)(=O)N2CCCCC2)c1,75,1,273,2
CCCN(CC(=O)Nc1cc(Cl)cc(Cl)c1)CC(=O)Nc1ccc(F)c(F)c1F,45,-1,199,20*
CCOc1ccc(C(=O)NC(=S)Nc2ncccc2C)cc1[N+](=O)[O-],7,5,300,0
N#Cc1cccc(NC(=O)CCNS(=O)(=O)c2ccc3[nH]c(=O)oc3c2)c1,-1,20,671,3
O=C(Nc1ccccc1C(=O)O)c1ccccc1,51,-17,438,6
Cc1ccc(Cl)cc1NC(=O)C(=O)N/N=C/c1ccc2c(c1)OCO2,2,-2,637,1
O=C(Nc1ccc2oc(-c3ccccc3Cl)nc2c1)c1cncc(Br)c1,-1,-10,280,12*
COCCNC(=O)C(OC(=O)c1ccco1)c1ccc(OC)cc1 (stereo not given),.,2,.,-1
O=S(=O)(/N=C(/Nc1ccccn1)c1ccccc1)c1ccc(F)cc1,-14,-3,307,-3
CCOc1ccc(NC(=O)Nc2nc(SCC)ns2)cc1,12,-2,214,37*
O=C(Nc1ccc(-c2csc(Nc3cccc(C(F)(F)F)c3)n2)cc1)c1cc([N+](=O)[O-])cc(C(F)(F)F)c1,0,2,154,21*
CCn1cc(S(=O)(=O)NCc2ccccc2Br)cn1,6,-4,807,0
C=CCn1c(=O)c(C(=O)NC2CC2)c(O)c2cc(OC)c(OC)cc21,-21,6,227,-1
C/C(=N\Nc1nc2ccccc2[nH]1)c1ccc(C)o1,4,0,198,-1
Cc1nc2[nH]c(=O)n(O)c(=O)c2s1,.,-2,.,-2
Cc1[nH]c2ccccc2c1/C=N/Nc1ccc([N+](=O)[O-])cc1S(=O)(=O)Nc1ccc(Cl)cc1,21,-4,222,9
SMILES,JMJD2C inh,Rtt109 Vps75,T cell HTS,NR3A LBD binder
COc1ccccc1NC(=O)c1ccc(NS(=O)(=O)c2cccc3cccnc23)cc1,-11,-1,466,18*
O=C(CN1CCN(CC(=O)Nc2cccc(F)c2)CC1)NCC1(N2CCOCC2)CCCCC1,.,.,259,-1
COc1ccc(OC)c(NC(=O)Nc2ccc(Cl)cc2)c1,3,5,142,28*
CCNC(=O)NC(=O)COC(=O)CCCSc1nc2ccccc2[nH]1,7,10,242,-1
c1ccc(-c2noc(-c3ccccc3-c3ccccc3)n2)cc1,10,-7,202,13*
Cc1nc(NC(=O)C2CC2)sc1C(=O)Nc1cccc(Cl)c1,1,3,168,-10
CCc1ccc2[nH]c3nc(N/N=C/c4ccc(O)cc4O)nnc3c2c1,1,2,190,19*
O=C(Nc1ccc(-c2csc(Nc3ccc(Cl)cc3)n2)cc1)c1ccccc1,30,-11,224,-1
COc1ccc(NC(=O)c2cc3ccccc3[nH]2)cc1,-10,0,166,24*
COc1ccc(OC)c(NC(=O)Cc2ccc(NC3=NC4CS(=O)(=O)CC4S3)cc2)c1 (stereo not given),35,7,480,5
COc1ccc(NC(=O)c2ccc(F)cc2)cc1S(=O)(=O)Nc1cc(C)ccc1Br,-45,4,175,21*
O=S(=O)(c1ccc2nc(-c3ccccc3)[nH]c2c1)N1CCN(c2cccc(Cl)c2)CC1,0,2,0,17*
Nc1c(C(=O)Nc2ccccc2)c2nc3ccccc3nc2n1-c1ccc(O)cc1,-1,19,949,21*
Fc1ccc(N/N=C/c2ccncc2)c(F)c1,-9,-1,234,23*
N=c1n(CC(=O)c2cccc([N+](=O)[O-])c2)c2ccccc2n1Cc1ccccc1,61*,9,367,-7
COCc1c(C(=O)N/N=C/c2c[nH]c3ccccc23)nnn1-c1nonc1N,-34,-1,197,18*
C=CCNCCCCOc1cccc(Br)c1,-3,.,155,28*
CCC(C)c1ccccc1N1CC(C(=O)Nc2ccc(N3CCOCC3)cc2)CC1=O (stereo not given),-6,1,262,-3
O=C1CN(C(=O)CCCc2c[nH]c3ccccc23)c2ccccc2N1,54*,-4,i,-1
COc1ccc(C(=O)Cn2cc[n+](C)c2)cc1,-7,-1,281,1
C[C@@H]1CN(S(=O)C(C)(C)C)[C@@H](CCO)/C1=C\c1ccccc1 (stereo not given in full),.,-5,.,-10
COc1ccccc1CNS(=O)(=O)c1ccc(N2CCCC2)cc1Br,.,1,.,2
COc1cc(NS(=O)(=O)N2CCCC2)cc(OC)c1OC,-9,13,310,15*
O=C(COC(=O)c1ccc(O)cc1O)Nc1ccc2c(c1)OCCO2,-5,4,865,-2
COc1ccc(C2CC(=O)Oc3cc(O)cc(O)c32)cc1 (stereo not given),-34,0,369,-4
CCOc1ccc(NC2=C(Cl)C(=O)N(C3CCCCC3)C2=O)cc1,3,1,748,17*
CN(c1ccc(C(=O)Nc2ccccc2C(=O)N2CCCC2)cc1)S(C)(=O)=O,-9,-4,440,15*
Cc1onc(-c2ccccc2)c1C(=O)NCc1ccc(F)cc1,-10,-2,940,11*

# Compound activity from PubChem BioAssay.
